A selection: hits, their analogues and other compounds. The true share with any hit is near 2.7%.
DENV2 CPE – DENV2-induced cell death inhibition | 350,000 compounds, 1.7% hits | AID 651640 | DENV2-infected cells, cytopathic effect rescue, plate reader | CPE inhibition, % at 9.99 µM; in the data active means CPE inhibition above about 20%, passing the limit was not always enough; inconclusive means no clear call, values can overlap the other calls; tested in BHK-21 cells;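 further: 0% = median of neutral control wells and 100% = median of positive control wells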
S100A4 MyoIIA – inhibitors of human S100A4 binding to myosin IIA peptide; P26447; AID 652163; S100A4/TAMRA-MyoIIA peptide fluorescence polarization; 360,000 compounds, 0.14% hits; inhibition, % at 10.7 µM;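 active means mean inhibition of at least 70% across replicates, with every replicate also reaching that level; inconclusive means mean inhibition reaches 70% but some replicates fall short; inactive means mean inhibition below 70%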
Target sequence (P26447 whole entry, looked up): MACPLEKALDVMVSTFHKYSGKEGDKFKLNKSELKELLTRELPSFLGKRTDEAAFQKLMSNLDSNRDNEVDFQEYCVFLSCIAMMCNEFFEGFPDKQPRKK
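Material: S100A4 monomer protein | Medium: HEPES pH 7.2 with CaCl2, KCl, NaCl, DTT, Triton | Reagent: Labelled myosin peptide probe, 5 nM | Doses: One dose per compound | Times: 5 min incubation before reading | Benchmarks: Neutral control DMSO, positive control TFP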
SIRT5 inh – inhibitors of human sirtuin-5 desuccinylase. Purified SirT5, succinyl-peptide AMC, trypsin-coupled fluorescence. inhibition, % at 15 µM. AID 652115. 330,000 compounds, 1.1% hits. Q9NXA8; in the data active means inhibition above about 15%; inconclusive means no clear call, values can overlap the other calls
Target sequence (Q9NXA8 whole entry, looked up): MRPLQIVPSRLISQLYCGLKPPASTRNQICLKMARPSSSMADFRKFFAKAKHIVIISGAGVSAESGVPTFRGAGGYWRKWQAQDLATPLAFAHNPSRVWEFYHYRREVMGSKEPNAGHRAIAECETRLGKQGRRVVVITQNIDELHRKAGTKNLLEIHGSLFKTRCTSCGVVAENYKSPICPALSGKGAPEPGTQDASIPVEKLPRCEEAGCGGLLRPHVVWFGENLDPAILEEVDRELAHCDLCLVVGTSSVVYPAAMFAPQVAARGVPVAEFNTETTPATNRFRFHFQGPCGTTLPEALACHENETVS
CaV13 ICDI inh – Disruptors of the CACNA1D IQ motif to Ca2+-dependent inactivation inhibitor domain association, primary screening, Förster resonance energy transfer in intact living … | HEK cells, CFP/YFP FRET ICDI-IQ, plate reader, 10 min; percent FRET-ratio fall versus neutral wells | inhibition, % at 12.3 µM | 340,000 compounds, 0.098% hits | AID 743397;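 active means mean replicate inhibition of at least 30% and at least 1% of replicates passing that level; inconclusive means only one of the two criteria is met; inactive means neither criterion is met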;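 further: 0% = median of the neutral control wells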
AF4-AF9 inh – MLL-AF4/AF9 protein interaction inhibition; 350,000 compounds, 0.47% hits; P42568; AlphaScreen, biotin-AF4 peptide binding to FLAG-AF9; inhibition, % at 10 µM;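 active means every replicate reaching a set inhibition limit, whatever the replicate mean, cut at about 25% in these data; inconclusive means mean inhibition reaches that limit but some replicates miss it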;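 further: 0% = plate neutral control median and 100% = total signal loss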
Numbers without * were called inactive; ? = inconclusive; nt = not tested or not shown; + = active, no number.

SMILES | DENV2 CPE | S100A4 MyoIIA | SIRT5 inh | CaV13 ICDI inh | AF4-AF9 inh
COc1ccc(S(=O)(=O)Nc2ccc3c(c2)C(=O)N([C@H](C)CO)C[C@@H](C)[C@@H](CN(C)C(=O)CCCN(C)C)OCCCC[C@H](C)O3)cc1 | -6 | 8 | -2 | nt | -2
CC(=O)Nc1cccc(-c2ccnc3c2CC(C(=O)NCc2ccc(N(C)C)cc2)O3)c1 (configuration not stated) | 4 | 0 | 2 | -6 | 31*
C/C=C/c1cnc2c(c1)C(=O)N([C@H](C)CO)C[C@H](C)[C@H](CN(C)S(=O)(=O)c1cn(C)cn1)O2 | ? | -1 | -2 | nt | -6
CC(C)NC(=O)N1C[C@H]2[C@@H](c3ccccc31)[C@@H](CO)N2C(=O)c1ccccn1 | 115* | 9 | 1 | nt | -1
C[C@H](CO)N1C[C@H](C)[C@H](CN(C)C(=O)CCC(F)(F)F)OCCCC[C@H](C)Oc2ccc(NC(=O)c3ccccc3)cc2C1=O | 21* | 1 | 8 | nt | -8
Cc1cc(N=Nc2ccc(C)c(N=Nc3cc(C)c(N)cc3N)c2)c(N)cc1N | 0 | -2 | 1 | -21 | 63*
CC(C)NC(=O)N(C)C[C@@H]1Oc2cc(-c3ccccc3F)ccc2S(=O)(=O)N([C@@H](C)CO)C[C@H]1C | 4 | -11 | -7 | nt | -2
C[C@H]1CCCCO[C@H](CN(C)Cc2ccc(Cl)c(Cl)c2)[C@@H](C)CN([C@@H](C)CO)C(=O)c2cc(NC(=O)CCC(F)(F)F)ccc2O1 | 2 | -1 | 15* | nt | -9
CCc1nn2c(N)c(/C=C3\C=Nc4ccccc43)c(=O)nc2s1 | 0 | 6 | 1 | -5 | -1
CCCn1c(SCC(=O)Nc2ccc3c(c2)OCO3)nc2c1c(=O)n(C)c(=O)n2C | nt | 2 | 25* | -3 | nt
O=S(=O)(c1cccc(Br)c1)N1CCN(C(=S)NCC2CCCO2)CC1 (configuration not stated) | 68* | -2 | -7 | -7 | 2
C/C=C/c1ccc([C@H]2[C@@H](CO)N(CC3CCOCC3)C23CN(C(=O)COC)C3)cc1 | 3 | -3 | -4 | nt | -8
COC(=O)[C@@]1(Cc2ccc(F)cc2)[C@H]2c3cc(C(=O)N(C)C)n(Cc4ccc(OC(F)(F)F)cc4)c3C[C@H]2CN1C(=O)c1ccccc1 | 20* | -4 | nt | -7 | -13
C[C@@H]1CN([C@@H](C)CO)S(=O)(=O)c2ccc(/C=C/c3ccccc3)cc2O[C@@H]1CN(C)C(=O)c1ccncc1 | 18 | -8 | 1 | nt | 11
CC(C)CCNc1nc(N)c([N+](=O)[O-])c(NCCO)n1 | -4 | -6 | 1 | -4 | nt
COc1ccc(NC(=O)C(OC(=O)c2cnc(C)cn2)c2ccccc2)cc1Cl (configuration not stated) | 75* | -1 | -2 | -6 | 0
CCN(Cc1ccccc1)c1ccccc1 | 37* | -3 | nt | nt | nt
O=C(Cc1ccccc1)N1CC[C@H]2[C@H](CO)Nc3ccc(C#Cc4cccc(F)c4)cc3[C@H]21 | 3 | -1 | 6 | nt | 8
N#Cc1cccc(-c2ccc3c(c2)[C@H]2[C@H](CCN2S(=O)(=O)c2cccc(F)c2)[C@H](CO)N3)c1 | 3 | 1 | 0 | nt | -4
CC(C)NC(=O)N[C@@H]1CC[C@H](CC(=O)NCc2ccc(Oc3ccccc3)cc2)O[C@H]1CO | -5 | 5 | 5 | nt | 0
O=C(NCC1CCCCC1)[C@H]1[C@H](CO)[C@H]2Cn3c(cccc3=O)[C@@H]1N2CCc1ccccc1 | 109* | 21 | 18* | nt | 1
C[C@H]1CCCCO[C@H](CN(C)C(=O)CCCN(C)C)[C@@H](C)CN([C@@H](C)CO)C(=O)c2cc(N(C)C)ccc2O1 | ? | -6 | 0 | nt | -4
COc1ccc(NC(=O)Nc2ccc3c(c2)CC(=O)N([C@H](C)CO)C[C@H](C)[C@@H](CN(C)C(=O)Nc2c(C)noc2C)O3)cc1 | 2 | nt | nt | nt | nt
[N-]=[N+]=NCc1ccccc1C[C@]1(C(=O)NCc2ccccc2)COC(c2ccc(OCCCO)cc2)=N1 | 9 | -3 | 6 | nt | -1
O=C(Nc1cccc(F)c1)N1C[C@@H]2[C@H](c3ccccc31)[C@H](CO)N2C(=O)c1ccccn1 | 18 | ? | 6 | nt | -3
CC(C)(CO)NC(=S)NCc1ccco1 | 8 | -4 | 30* | -4 | 1
Cc1ccc2[nH]c(-c3ccccc3)cc(=O)c2c1 | 111* | -3 | nt | -11 | nt
